High-throughput results: PubChem, several laboratories
A selection: hits, their analogues and other compounds. The true share with any hit is near 7.2%.
Ecoli WT expand: growth inhibitors of wild-type E. coli, primary screen, strain BW25113, expanded library, OD600 | OD600 absorbance | growth inhibition, % at 100 µM | 0.15% of 98,000 active;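 active = growth inhibition above about 50% at one test dose, limit read from the data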;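 note: growth measured after 20 h incubation at 37 °C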
PLAP act: PLAP enzyme activators, biochemical, luminescence, HTS; 1.2% of 96,000 active; purified PLAP enzyme, luminescent substrate read-out; stronger effect = higher value; Alkaline phosphatase, placental type (Homo sapiens), P05187; activation fold at 20 µM; in the data active = activation fold above about 2
Target sequence (P05187 whole entry, looked up): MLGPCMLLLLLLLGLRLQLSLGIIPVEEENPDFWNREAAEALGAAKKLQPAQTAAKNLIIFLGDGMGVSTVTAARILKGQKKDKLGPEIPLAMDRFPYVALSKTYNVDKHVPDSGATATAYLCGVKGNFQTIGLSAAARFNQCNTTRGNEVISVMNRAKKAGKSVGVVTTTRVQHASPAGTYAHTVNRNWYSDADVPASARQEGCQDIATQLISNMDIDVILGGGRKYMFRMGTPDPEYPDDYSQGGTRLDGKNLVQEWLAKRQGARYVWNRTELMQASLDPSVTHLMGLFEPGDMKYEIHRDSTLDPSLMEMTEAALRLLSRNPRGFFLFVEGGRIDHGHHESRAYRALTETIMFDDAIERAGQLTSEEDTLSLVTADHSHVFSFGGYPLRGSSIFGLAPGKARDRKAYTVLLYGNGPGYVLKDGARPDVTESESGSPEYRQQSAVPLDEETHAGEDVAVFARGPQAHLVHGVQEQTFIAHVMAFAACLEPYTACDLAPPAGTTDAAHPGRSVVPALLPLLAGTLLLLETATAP
tolC growth inh: growth inhibitors of E. coli tolC mutant, primary screen, strain BW25113 ΔtolC::kan, 384-well. OD615. growth inhibition, % at 10 µM (by protocol). 2.2% of 65,000 active;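 active = growth inhibition at or above a cutoff equal to the mean over every tested compound plus 3 SD, cut at about 60% in these data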;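 note: growth measured after 20 h incubation at 37 °C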
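System: E. coli ΔtolC::kan strain BW25113; Buffer or medium: LB broth supplemented with 50 µg/mL kanamycin; Compound: 10 µM final, single dose; Incubation: bacterial growth with compound for 20 h at 37 °C; Signal: A615 absorbance measurement; Evaluation: growth inhibition in percent.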
PostGolgi yeast: phenotypic screen on post-Golgi transport, primary screen; post-Golgi transport phenotypic cell assay; inhibition, % at 10 µM; 0.9% of 98,000 active; AID 739, 2007;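 note: yeast cells grown in 1536-well plates; yeast grown about 18 h at 30C before absorbance read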
PostGolgi ctrl: growth inhibition of yeast control strain, primary screen, counter-screen for post-Golgi transport modulator project; efflux-deficient yeast background strain, growth absorbance A615, 16 h; inhibition, % at 10 µM; 5% of 98,000 active
* marks the source's active call; other numbers are inactive results. Cut-off read from the data, not from the text of the source, unless noted: active = inhibition above about 30%; inactive = the rest.

For COc1ccc(C)cc1-n1nnnc1SCc1cc(=O)n2cc(C)ccc2n1 the results were Ecoli WT expand -1, PLAP act 1.9, tolC growth inh 5, PostGolgi yeast -9 and PostGolgi ctrl 22.
`COc1cccc(C2(O)CCN(C(=O)Cc3cccnc3)CC2)c1` gave Ecoli WT expand 1, PLAP act 1.1, PostGolgi yeast -3 and PostGolgi ctrl 22.
`C/C(CC(C)(C)C1CCCCC1)=N\NC(N)=S` gave Ecoli WT expand -9, PLAP act 0.8, PostGolgi yeast 107* and PostGolgi ctrl 100*.
For COc1ccc(S(=O)(=O)N2CCOCC2)c(Cl)c1Cl the results were Ecoli WT expand 2, PLAP act 1.2, tolC growth inh 3, PostGolgi yeast -1 and PostGolgi ctrl 30*.
CCc1ccc(NC(=O)CNS(=O)(=O)c2c(C)noc2C)cc1 was read as Ecoli WT expand -3, PLAP act 1.2, tolC growth inh 5, PostGolgi yeast -3 and PostGolgi ctrl 9.
`CCOC(=O)c1sc(N(Cc2ccccc2)C(=O)CSc2nnc(C3CC3)n2N)nc1C` gave Ecoli WT expand -2, PLAP act 1.1, tolC growth inh 11, PostGolgi yeast -6 and PostGolgi ctrl 12.
`CC(=O)NC(C)C(=O)OCc1ccc(Cl)cc1Cl` (stereo not drawn) gave Ecoli WT expand -11, PLAP act 1.2, tolC growth inh -1, PostGolgi yeast -6 and PostGolgi ctrl 3.
CC12CCC(c3c(C(=O)Nc4nccs4)nn(-c4ccccc4)c31)C2(C)C (stereo not drawn) was read as Ecoli WT expand -7, PLAP act 2*, tolC growth inh 25, PostGolgi yeast 39* and PostGolgi ctrl 1.
`COc1ccc(/C(N)=N/OC(=O)c2cc(-c3ccccc3)nc3ccccc23)cc1` gave Ecoli WT expand 0, PLAP act 0.9, PostGolgi yeast 5 and PostGolgi ctrl 6.
`COc1ccc(/C=N/Nc2ccccc2)cc1Cn1nc(C)c([N+](=O)[O-])c1C` gave Ecoli WT expand -4, PLAP act 1.1, PostGolgi yeast -1 and PostGolgi ctrl 3.
`Cc1c(NC(=O)CSc2nc3ccccc3s2)c(=O)n(-c2ccccc2)n1C` gave Ecoli WT expand 8, PLAP act 0.9, PostGolgi yeast 15 and PostGolgi ctrl -2.
For O=C(CSc1nnc(Cc2ccccc2)n1Cc1ccco1)NC12CC3CC(CC(C3)C1)C2 the results were Ecoli WT expand -9, PLAP act 1.7, tolC growth inh 83*, PostGolgi yeast -8 and PostGolgi ctrl 18.
COc1ccc(N2CCN(C(CNS(=O)(=O)c3cccs3)c3cccnc3)CC2)cc1 (stereo not drawn) was read as Ecoli WT expand 0, PLAP act 1.6, tolC growth inh -4, PostGolgi yeast -2 and PostGolgi ctrl -2.
`O=C(CSc1nn(-c2ccccc2)c(=S)s1)Nn1cnnc1` gave Ecoli WT expand 3, PLAP act 1.1, tolC growth inh -1, PostGolgi yeast -7 and PostGolgi ctrl 35*.
For Cc1cc(C)n(-c2nc3sc4c(c3c(=O)[nH]2)CCCC4)n1 the results were Ecoli WT expand -4, PLAP act 1.6, PostGolgi yeast 99* and PostGolgi ctrl 98*.
Screening Cc1sc2nc(SCC(=O)NCCOCCO)n(C)c(=O)c2c1C returned Ecoli WT expand -21, PLAP act 1.5, tolC growth inh -4, PostGolgi yeast 3 and PostGolgi ctrl 1.
For Cc1cnn(C(=S)NCC2CCCO2)c1 (stereo not drawn) the results were Ecoli WT expand 3, PLAP act 2.1*, tolC growth inh -30, PostGolgi yeast 7 and PostGolgi ctrl -6.
Cc1nn(-c2ccccc2)c(C)c1/C=N/NC(=O)c1cc(-c2ccc(Br)s2)[nH]n1 was read as Ecoli WT expand 6, PLAP act 0.9, PostGolgi yeast 6 and PostGolgi ctrl 64*.
For O=C(COc1ccccc1)N(Cc1ccco1)c1ccc(O)cc1 the results were Ecoli WT expand 6, tolC growth inh 11, PostGolgi yeast 1 and PostGolgi ctrl 8.
For COCCCn1c(SCc2nnc(-c3ccccc3)o2)nc2sc3c(c2c1=O)CCC3 the results were Ecoli WT expand -4, PLAP act 1.1, PostGolgi yeast 63* and PostGolgi ctrl 100*.
O=C(NC1CCCCC1)c1ccc(CNc2ccccc2)o1 was read as Ecoli WT expand -2, PLAP act 0.8, tolC growth inh -13, PostGolgi yeast -7 and PostGolgi ctrl 5.
For CN(C)CCNc1oc(-c2cccc(Cl)c2)nc1C#N the results were Ecoli WT expand 13, PLAP act 1.2, PostGolgi yeast 4 and PostGolgi ctrl 5.
CN(C)S(=O)(=O)c1ccc(NC(=O)c2ccc(Br)o2)cc1 was read as Ecoli WT expand 2, PLAP act 0.9, PostGolgi yeast -5 and PostGolgi ctrl -7.
`Nc1nc(Nc2cccc(F)c2)nc2ccccc12` gave Ecoli WT expand 63*, PLAP act 1.5, tolC growth inh 25, PostGolgi yeast -8 and PostGolgi ctrl -3.
Screening O=C(CCC1CCCC1)N1CCN(C(=O)c2cccnc2)CC1 returned Ecoli WT expand 7, PLAP act 1.3, tolC growth inh 1, PostGolgi yeast 1 and PostGolgi ctrl -4.
Clc1ccc(OCCn2ccnc2)c(Cl)c1 was read as Ecoli WT expand 11, PLAP act 0.9, tolC growth inh 18, PostGolgi yeast -4 and PostGolgi ctrl 1.
For COc1ccc(OC)c(Nc2nc(-c3cccs3)cs2)c1 the results were Ecoli WT expand -17, PLAP act 0.8, tolC growth inh 61*, PostGolgi yeast -1 and PostGolgi ctrl 13.
Screening NC(=O)c1cc(Cc2ccccc2)sc1NC(=O)c1ccco1 returned Ecoli WT expand 0, PLAP act 0.9, tolC growth inh 57, PostGolgi yeast 9 and PostGolgi ctrl 45*.
For Cc1ccc2cc(C(c3nnnn3C3CCCC3)N(Cc3cccnc3)Cc3ccco3)c(=O)[nH]c2c1 (stereo not drawn) the results were Ecoli WT expand -16, PLAP act 1.6, tolC growth inh 65*, PostGolgi yeast -6 and PostGolgi ctrl 5.
CCCCCCCC(=O)NC(Nc1ccc(S(N)(=O)=O)cc1)C(Cl)(Cl)Cl (stereo not drawn) was read as Ecoli WT expand 10, PLAP act 1.3, PostGolgi yeast 3 and PostGolgi ctrl 15.
Screening CCOC(=O)C1=C(C)NC(=O)NC1c1ccc(N(CC)CC)cc1 (stereo not drawn) returned Ecoli WT expand 1, PLAP act 0.9, tolC growth inh 7, PostGolgi yeast 1 and PostGolgi ctrl 28.
For COc1ccc2c(c1)c(=O)oc1cc(OCC(=O)NC3CCCCC3)ccc12 the results were Ecoli WT expand 0, PLAP act 0.9, PostGolgi yeast 81* and PostGolgi ctrl 93*.
`COc1ccc(S(=O)(=O)N2CCOCC2)cc1Cl` gave Ecoli WT expand -14, PLAP act 1, PostGolgi yeast -7 and PostGolgi ctrl 1.
